ChEMBL document CHEMBL2046419, “Antibacterial anthraquinone derivatives from a sea anemone-derived fungus Nigrospora sp” (J Nat Prod, 2012)
Values after ≈ are worked out from the molar mass of the structure shown.

These molecules were tested on Bacillus subtilis (assay: Antibacterial activity against Bacillus subtilis ATCC 6633 after 24 hrs by serial dilution technique). Conditions: ATCC 6633, 24 h.
Format: functional
`COC1=CC(=O)c2cc3c(c(O)c2C1=O)C[C@](C)(O)[C@H](O)[C@H]3O` gave an MIC of 0.625 µM (≈ 0.2 µg/mL).
`COc1cc(O)c2c(c1O)C(=O)c1cc(C)c(O)cc1C2=O` was tested, and the MIC was > 200 µM.
Molecule `COc1cc(O)c2c(c1O)[C@H](O)[C@H]1C[C@](C)(O)[C@H](O)[C@@H](O)[C@@H]1C2=O` [9ALPHA-HYDROXYHALOROSELLINIA A] has an MIC of 12.5 µM (≈ 4.25 µg/mL).
`COc1cc(O)c2c(c1O)C(=O)c1cc(C)c(OC(C)=O)cc1C2=O` gave an MIC of 12.5 µM (≈ 4.28 µg/mL).
For `O=C(O)c1cn(C2CC2)c2cc(N3CCNCC3)c(F)cc2c1=O` [CIPROFLOXACIN], the MIC was 0.312 µM (≈ 0.103 µg/mL).

These molecules were tested on Bacillus cereus (assay: Antibacterial activity against Bacillus cereus ACCC 11077 after 24 hrs by serial dilution technique). Conditions: ACCC 11077, 24 h.
Format: functional
`COC1=CC(=O)c2cc3c(c(O)c2C1=O)C[C@](C)(O)[C@H](O)[C@H]3O` gave an MIC of 10 µM (≈ 3.2 µg/mL).
In the case of `COc1cc(O)c2c(c1O)C(=O)c1cc(C)c(O)cc1C2=O`, the MIC is reported as > 200 µM.
`COc1cc(O)c2c(c1O)[C@H](O)[C@H]1C[C@](C)(O)[C@H](O)[C@@H](O)[C@@H]1C2=O` [9ALPHA-HYDROXYHALOROSELLINIA A] gave an MIC of 12.5 µM (≈ 4.25 µg/mL).
`COc1cc(O)c2c(c1O)C(=O)c1cc(C)c(OC(C)=O)cc1C2=O` was tested, and the MIC was 50 µM (≈ 17.1 µg/mL).
In the case of `O=C(O)c1cn(C2CC2)c2cc(N3CCNCC3)c(F)cc2c1=O` [CIPROFLOXACIN], the MIC is reported as 1.25 µM (≈ 0.414 µg/mL).

The molecules below were run on Micrococcus luteus (assay: Antibacterial activity against Micrococcus luteus ATCC 49732 after 24 hrs by serial dilution technique). Conditions: ATCC 49732, 24 h.
Format: functional
`COC1=CC(=O)c2cc3c(c(O)c2C1=O)C[C@](C)(O)[C@H](O)[C@H]3O` was tested, and the MIC was 20 µM (≈ 6.41 µg/mL).
For `COc1cc(O)c2c(c1O)C(=O)c1cc(C)c(O)cc1C2=O`, the MIC was > 200 µM.
With `COc1cc(O)c2c(c1O)[C@H](O)[C@H]1C[C@](C)(O)[C@H](O)[C@@H](O)[C@@H]1C2=O` [9ALPHA-HYDROXYHALOROSELLINIA A] the MIC was > 100 µM.
In the case of `COc1cc(O)c2c(c1O)C(=O)c1cc(C)c(OC(C)=O)cc1C2=O`, the MIC is reported as > 200 µM.
For `O=C(O)c1cn(C2CC2)c2cc(N3CCNCC3)c(F)cc2c1=O` [CIPROFLOXACIN], the MIC was 2.5 µM (≈ 0.828 µg/mL).

These molecules were tested on Staphylococcus aureus (assay: Antibacterial activity against Staphylococcus aureus ATCC 27154 after 24 hrs by serial dilution technique). Conditions: ATCC 27154, 24 h.
Format: functional
With `COC1=CC(=O)c2cc3c(c(O)c2C1=O)C[C@](C)(O)[C@H](O)[C@H]3O` the MIC was 2.5 µM (≈ 0.801 µg/mL).
With `COc1cc(O)c2c(c1O)C(=O)c1cc(C)c(O)cc1C2=O` the MIC was > 200 µM.
`COc1cc(O)c2c(c1O)[C@H](O)[C@H]1C[C@](C)(O)[C@H](O)[C@@H](O)[C@@H]1C2=O` [9ALPHA-HYDROXYHALOROSELLINIA A] was tested, and the MIC was 0.78 µM (≈ 0.265 µg/mL).
In the case of `COc1cc(O)c2c(c1O)C(=O)c1cc(C)c(OC(C)=O)cc1C2=O`, the MIC is reported as > 200 µM.
For `O=C(O)c1cn(C2CC2)c2cc(N3CCNCC3)c(F)cc2c1=O` [CIPROFLOXACIN], the MIC was 0.156 µM (≈ 0.0517 µg/mL).

Each molecule was assayed on Micrococcus (assay: Antibacterial activity against Micrococcus tetragenus ATCC 13623 after 24 hrs by serial dilution technique). Conditions: ATCC 13623, 24 h.
Format: functional
`COC1=CC(=O)c2cc3c(c(O)c2C1=O)C[C@](C)(O)[C@H](O)[C@H]3O` showed an MIC of 1.25 µM (≈ 0.4 µg/mL).
For `COc1cc(O)c2c(c1O)C(=O)c1cc(C)c(O)cc1C2=O`, the MIC was > 200 µM.
`COc1cc(O)c2c(c1O)[C@H](O)[C@H]1C[C@](C)(O)[C@H](O)[C@@H](O)[C@@H]1C2=O` [9ALPHA-HYDROXYHALOROSELLINIA A] was tested, and the MIC was 3.12 µM (≈ 1.06 µg/mL).
In the case of `COc1cc(O)c2c(c1O)C(=O)c1cc(C)c(OC(C)=O)cc1C2=O`, the MIC is reported as > 200 µM.
In the case of `O=C(O)c1cn(C2CC2)c2cc(N3CCNCC3)c(F)cc2c1=O` [CIPROFLOXACIN], the MIC is reported as 0.039 µM (≈ 0.0129 µg/mL).

These molecules were tested on Escherichia coli (assay: Antibacterial activity against Escherichia coli ATCC 25922 after 24 hrs by serial dilution technique). Conditions: ATCC 25922, 24 h.
Format: functional
Molecule `COC1=CC(=O)c2cc3c(c(O)c2C1=O)C[C@](C)(O)[C@H](O)[C@H]3O` has an MIC of 2.5 µM (≈ 0.801 µg/mL).
For `COc1cc(O)c2c(c1O)C(=O)c1cc(C)c(O)cc1C2=O`, the MIC was > 200 µM.
`COc1cc(O)c2c(c1O)[C@H](O)[C@H]1C[C@](C)(O)[C@H](O)[C@@H](O)[C@@H]1C2=O` [9ALPHA-HYDROXYHALOROSELLINIA A] showed an MIC of 1.56 µM (≈ 0.531 µg/mL).
With `COc1cc(O)c2c(c1O)C(=O)c1cc(C)c(OC(C)=O)cc1C2=O` the MIC was > 200 µM.
Work on `O=C(O)c1cn(C2CC2)c2cc(N3CCNCC3)c(F)cc2c1=O` [CIPROFLOXACIN] yielded an MIC of 0.156 µM (≈ 0.0517 µg/mL).

Each molecule was assayed on Vibrio anguillarum (assay: Antibacterial activity against Vibrio anguillarum ATCC 19019 after 24 hrs by serial dilution technique). Conditions: ATCC 19019, 24 h.
Format: functional
`COC1=CC(=O)c2cc3c(c(O)c2C1=O)C[C@](C)(O)[C@H](O)[C@H]3O` gave an MIC of 2.5 µM (≈ 0.801 µg/mL).
With `COc1cc(O)c2c(c1O)C(=O)c1cc(C)c(O)cc1C2=O` the MIC was > 200 µM.
In the case of `COc1cc(O)c2c(c1O)[C@H](O)[C@H]1C[C@](C)(O)[C@H](O)[C@@H](O)[C@@H]1C2=O` [9ALPHA-HYDROXYHALOROSELLINIA A], the MIC is reported as 3.12 µM (≈ 1.06 µg/mL).
With `COc1cc(O)c2c(c1O)C(=O)c1cc(C)c(OC(C)=O)cc1C2=O` the MIC was > 200 µM.
`O=C(O)c1cn(C2CC2)c2cc(N3CCNCC3)c(F)cc2c1=O` [CIPROFLOXACIN] was tested, and the MIC was 0.078 µM (≈ 0.0258 µg/mL).

Each molecule was assayed on Vibrio parahaemolyticus (assay: Antibacterial activity against Vibrio parahaemolyticus ATCC 17802 after 24 hrs by serial dilution technique). Conditions: ATCC 17802, 24 h.
Format: functional
In the case of `COC1=CC(=O)c2cc3c(c(O)c2C1=O)C[C@](C)(O)[C@H](O)[C@H]3O`, the MIC is reported as 1.25 µM (≈ 0.4 µg/mL).
`COc1cc(O)c2c(c1O)C(=O)c1cc(C)c(O)cc1C2=O` was tested, and the MIC was > 200 µM.
With `COc1cc(O)c2c(c1O)[C@H](O)[C@H]1C[C@](C)(O)[C@H](O)[C@@H](O)[C@@H]1C2=O` [9ALPHA-HYDROXYHALOROSELLINIA A] the MIC was 3.12 µM (≈ 1.06 µg/mL).
In the case of `COc1cc(O)c2c(c1O)C(=O)c1cc(C)c(OC(C)=O)cc1C2=O`, the MIC is reported as > 200 µM.
In the case of `O=C(O)c1cn(C2CC2)c2cc(N3CCNCC3)c(F)cc2c1=O` [CIPROFLOXACIN], the MIC is reported as 0.078 µM (≈ 0.0258 µg/mL).

Each molecule was assayed on A549 (assay: Cytotoxicity against human A549 cells by MTT assay). Conditions: not given.
Format: functional, cell-based
Method in brief: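 A549 human lung cancer cells, MTT read-out, mitomycin as positive control; IC50 reported in μM.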
`COC1=CC(=O)c2cc3c(c(O)c2C1=O)C[C@](C)(O)[C@H](O)[C@H]3O` was tested, and the IC50 was 4.56 µM.
With `COc1cc(O)c2c(c1O)C(=O)c1cc(C)c(O)cc1C2=O` the IC50 was > 50 µM.
For `CO[C@@]12[C@H](COC(N)=O)C3=C(C(=O)C(C)=C(N)C3=O)N1C[C@@H]1N[C@@H]12` [MITOMYCIN], the IC50 was 3 µM.
`COc1cc(O)c2c(c1O)[C@H](O)[C@H]1C[C@](C)(O)[C@H](O)[C@@H](O)[C@@H]1C2=O` [9ALPHA-HYDROXYHALOROSELLINIA A] was tested, and the IC50 was 41.5 µM.

What follows are molecules tested on Staphylococcus albus (assay: Antibacterial activity against Staphylococcus albus ATCC 8799 after 24 hrs by serial dilution technique). Conditions: ATCC 8799, 24 h.
`COC1=CC(=O)c2cc3c(c(O)c2C1=O)C[C@](C)(O)[C@H](O)[C@H]3O` gave an MIC of 5 µM (≈ 1.6 µg/mL).
With `COc1cc(O)c2c(c1O)C(=O)c1cc(C)c(O)cc1C2=O` the MIC was > 200 µM.
In the case of `COc1cc(O)c2c(c1O)[C@H](O)[C@H]1C[C@](C)(O)[C@H](O)[C@@H](O)[C@@H]1C2=O` [9ALPHA-HYDROXYHALOROSELLINIA A], the MIC is reported as > 100 µM.
For `COc1cc(O)c2c(c1O)C(=O)c1cc(C)c(OC(C)=O)cc1C2=O`, the MIC was > 200 µM.
In the case of `O=C(O)c1cn(C2CC2)c2cc(N3CCNCC3)c(F)cc2c1=O` [CIPROFLOXACIN], the MIC is reported as 0.312 µM (≈ 0.103 µg/mL).
